# In ChEMBL document CHEMBL1671867, “Novel polymyxin derivatives carrying only three positive charges are effective antibacterial agents” (Antimicrob Agents Chemother, 2008):
# Activity calls are given as the source filed them. The rule behind the calls is not given here. Bridge positions count the residues as written; N and C are the ends. Square brackets hold non-standard residues; d marks the D form. Peptide text beside a SMILES is read from it. * marks the point of attachment. Decanoyl = CCCCCCCCCC(=O)*; Octanoyl = CCCCCCCC(=O)*; Dab = NCC[C@H](N)C(=O)O; Abu = CC[C@H](N)C(=O)O
# Legend:
# [1] = tested on: Escherichia coli; assay: Antibacterial activity against Escherichia coli IH3080 assessed as reduction in bacterial count at 2 ug/ml using fresh compound stock solution; format: functional, organism-based
# [2] = Inhibition of [3H]gentamicin binding to brush border membrane of renal cortex
# Procedure, shortened: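 Brush border membrane vesicles prepared from male albino rat renal cortex by Mg2+-EGTA precipitation. Incubated with 20 μM [3H]gentamicin in 10 mM HEPES pH 7.5 with 300 mM mannitol, with or without compound, 60 min at 4°C. Then filtered, washed, and bound radioactivity counted by scintillation. IC50 fitted with the Hill equation.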
# [3] = tested on: V79; assay: Cytotoxicity against chinese hamster V79 cells at […] to 128 ug/ml after 24 hrs; format: cell-based, Cricetulus griseus; settings: v79, 24 h
# [4] = tested on: Escherichia coli; assay: Antibacterial activity against Escherichia coli ATCC 25992 by Etest method; format: functional
# Procedure, shortened: (§1)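 E-strip MIC on Mueller-Hinton agar without added peptide; inoculum per manufacturer, matching CLSI M2-A9.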
# [5] = tested on: Pseudomonas aeruginosa; assay: (§2) Antibacterial activity against Pseudomonas aeruginosa ATCC 27853by Etest method in presence of […] NAB739; format: functional
# [6] = tested on: Pseudomonas aeruginosa; assay: as §2; format: functional; remark: listed apart in the source
# [7] = tested on: Pseudomonas aeruginosa; assay: Antibacterial activity against Pseudomonas aeruginosa ATCC 27853by Etest method; format: functional
# Procedure, shortened: (§3)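 MICs of the antibiotic taken from E-strips on Mueller-Hinton agar, run both with and without peptide. […] Inoculum was prepared per the strip manufacturer, matching CLSI M2-A9.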
# [8] = tested on: Acinetobacter baumannii; assay: Antibacterial activity against Acinetobacter baumannii F264 by Etest method in presence of 1 ug/ml NAB739; format: functional
# [9] = tested on: Acinetobacter baumannii; assay: Antibacterial activity against Acinetobacter baumannii F264 by Etest method in presence of 0.5 ug/ml NAB739; format: functional
# [10] = tested on: Acinetobacter baumannii; assay: (§4) Antibacterial activity against Acinetobacter baumannii F264 by Etest method in presence of […] NAB739; format: functional
# [11] = tested on: Acinetobacter baumannii; assay: Antibacterial activity against Acinetobacter baumannii F264 by Etest method; format: functional; procedure, shortened: as §1
# [12] = tested on: Acinetobacter baumannii; assay: as §4; format: functional; remark: listed apart in the source
# [13] = tested on: Acinetobacter baumannii; assay: Antibacterial activity against Acinetobacter baumannii ATCC 19606 by Etest method in presence of 1 ug/ml NAB739; format: functional
# [14] = tested on: Acinetobacter baumannii; assay: Antibacterial activity against Acinetobacter baumannii ATCC 19606 by Etest method in presence of 0.5 ug/ml NAB739; format: functional
# [15] = tested on: Acinetobacter baumannii; assay: (§5) Antibacterial activity against Acinetobacter baumannii ATCC 19606 by Etest method in presence of […] NAB739; format: functional
# [16] = tested on: Acinetobacter baumannii; assay: as §5; format: functional; remark: listed apart in the source
# [17] = tested on: Acinetobacter baumannii; assay: Antibacterial activity against Acinetobacter baumannii ATCC 19606 by Etest method; format: functional
# [18] = tested on: Pseudomonas aeruginosa; assay: Antibacterial activity against Pseudomonas aeruginosa ATCC 27853by Etest method in presence of 0.5 ug/ml NAB739; format: functional; procedure, shortened: as §3
# [19] = tested on: Pseudomonas aeruginosa; assay: Antibacterial activity against Pseudomonas aeruginosa ATCC 27853by Etest method in presence of 1 ug/ml NAB739; format: functional; procedure, shortened: as §3
# [20] = tested on: Pseudomonas aeruginosa; assay: Antibacterial activity against Pseudomonas aeruginosa ATCC 27853by Etest method in presence of 2 ug/ml NAB739; format: functional
# [21] = tested on: Escherichia coli; assay: Antibacterial activity against Escherichia coli ATCC […] by Etest method in presence of 1 ug/ml NAB7061; format: functional
# [22] = tested on: Escherichia coli; assay: Antibacterial activity against Escherichia coli ATCC […] by Etest method in presence of 2 ug/ml NAB7062; format: functional
# [23] = tested on: Escherichia coli; assay: Antibacterial activity against Escherichia coli ATCC […] by Etest method in presence of 4 ug/ml NAB7064; format: functional
# [24] = tested on: Escherichia coli; assay: Antibacterial activity against Escherichia coli IH3080 by Etest method; format: functional; procedure, shortened: as §1
# [25] = tested on: Escherichia coli; assay: Antibacterial activity against Escherichia coli IH3080 by Etest method in presence of 1 ug/ml NAB7061; format: functional
# [26] = tested on: Escherichia coli; assay: Antibacterial activity against Escherichia coli IH3080 by Etest method in presence of 2 ug/ml NAB7062; format: functional
# [27] = tested on: Escherichia coli; assay: Antibacterial activity against Escherichia coli IH3080 by Etest method in presence of 4 ug/ml NAB7064; format: functional
# [28] = tested on: Escherichia coli; assay: Antibacterial activity against Escherichia coli IH3080 by Etest method in presence of NAB7061; format: functional
# [29] = tested on: Klebsiella pneumoniae; assay: Antibacterial activity against Klebsiella pneumoniae ATCC 13883 by Etest method; format: functional; procedure, shortened: as §3
# [30] = tested on: Klebsiella pneumoniae; assay: Antibacterial activity against Klebsiella pneumoniae ATCC 13883 by Etest method in presence of 1 ug/ml NAB7061; format: functional; procedure, shortened: as §3
# [31] = tested on: Klebsiella pneumoniae; assay: Antibacterial activity against Klebsiella pneumoniae ATCC 13883 by Etest method in presence of 2 ug/ml NAB7061; format: functional; procedure, shortened: as §3
# [32] = tested on: Klebsiella pneumoniae; assay: Antibacterial activity against Klebsiella pneumoniae ATCC 13883 by Etest method in presence of 4 ug/ml NAB7061; format: functional; procedure, shortened: as §3
# [33] = tested on: Klebsiella pneumoniae; assay: Antibacterial activity against Klebsiella pneumoniae ATCC 13883 by Etest method in presence of NAB7061; format: functional; procedure, shortened: as §3
# [34] = tested on: Enterobacter cloacae; assay: Antibacterial activity against Enterobacter cloacae ATCC 23355 by Etest method; format: functional; procedure, shortened: as §1
# [35] = tested on: Enterobacter cloacae; assay: Antibacterial activity against Enterobacter cloacae ATCC 23355 […] by Etest method in presence of 1 ug/ml NAB7061; format: functional
# [36] = tested on: Enterobacter cloacae; assay: Antibacterial activity against Enterobacter cloacae ATCC 23355 […] by Etest method in presence of 2 ug/ml NAB7062; format: functional
# [37] = tested on: Enterobacter cloacae; assay: Antibacterial activity against Enterobacter cloacae ATCC 23355 […] by Etest method in presence of 4 ug/ml NAB7064; format: functional
# [38] = tested on: Enterobacter cloacae; assay: Antibacterial activity against Enterobacter cloacae ATCC 23355 […] by Etest method in presence of NAB7061; format: functional
# [39] = tested on: Escherichia coli; assay: Antibacterial activity against Escherichia coli by Etest method in presence of 4 ug/ml NAB7061; format: functional
# [40] = tested on: Escherichia coli; assay: Antibacterial activity against Escherichia coli NCTC13353 by Etest method in presence of 4 ug/ml NAB7062; format: functional
# [41] = tested on: Klebsiella pneumoniae; assay: Antibacterial activity against Klebsiella pneumoniae CCUG45421 by Etest method in presence of 4 ug/ml NAB7063; format: functional
# [42] = tested on: Klebsiella pneumoniae; assay: Antibacterial activity against Klebsiella pneumoniae by Etest method in presence of 4 ug/ml NAB7064; format: functional
# [43] = tested on: Klebsiella oxytoca; assay: Antibacterial activity against Klebsiella oxytoca ATCC 13182 by Etest method in presence of 4 ug/ml NAB7065; format: functional
# [44] = tested on: Klebsiella oxytoca; assay: Antibacterial activity against Klebsiella oxytoca CCUG51683 by Etest method in presence of 4 ug/ml NAB7066; format: functional
# [45] = tested on: Enterobacter cloacae; assay: Antibacterial activity against Enterobacter cloacae CCUG52947 by Etest method in presence of 4 ug/ml NAB7067; format: functional
# [46] = tested on: Enterobacter cloacae; assay: Antibacterial activity against Enterobacter cloacae by Etest method in presence of 4 ug/ml NAB7068; format: functional
# [47] = tested on: Citrobacter freundii; assay: Antibacterial activity against Citrobacter freundii ATCC 8090 by Etest method in presence of 4 ug/ml NAB7069; format: functional
# [48] = tested on: Acinetobacter baumannii; assay: Antibacterial activity against Acinetobacter baumannii ATCC 19606 by Etest method in presence of 4 ug/ml NAB7070; format: functional
# [49] = tested on: Acinetobacter baumannii; assay: Antibacterial activity against Acinetobacter baumannii by Etest method in presence of 4 ug/ml NAB7071; format: functional
# [50] = tested on: Serratia marcescens; assay: Antibacterial activity against Serratia marcescens ATCC 8100 by Etest method in presence of 4 ug/ml NAB7072; format: functional
# [51] = tested on: Proteus mirabilis; assay: Antibacterial activity against Proteus mirabilis ATCC 29906 by Etest method in presence of 4 ug/ml NAB7073; format: functional
# [52] = tested on: Proteus vulgaris; assay: Antibacterial activity against Proteus vulgaris ATCC 13315 by Etest method in presence of 4 ug/ml NAB7074; format: functional
# [53] = tested on: Pseudomonas aeruginosa; assay: Antibacterial activity against Pseudomonas aeruginosa ATCC 27853 by Etest method in presence of 4 ug/ml NAB7075; format: functional
smiles,measurement,setting,value
CCCCCCCC(=O)N[C@H](C(=O)N[C@H](CO)C(=O)N[C@H]1CCNC(=O)[C@H]([C@@H](C)O)NC(=O)[C@H](CCN)NC(=O)[C@H](CCN)NC(=O)[C@H](CC(C)C)NC(=O)[C@H](Cc2ccccc2)NC(=O)[C@H](CCN)NC1=O)[C@@H](C)O,Activity,[1],Active
CCCCCCCCCC(=O)N[C@H](C(=O)N[C@H](CO)C(=O)N[C@H]1CCNC(=O)[C@H]([C@@H](C)O)NC(=O)[C@H](CCN)NC(=O)[C@H](CCN)NC(=O)[C@H](CC(C)C)NC(=O)[C@@H](Cc2ccccc2)NC(=O)[C@H](CCN)NC1=O)[C@@H](C)O (Decanoyl-T[dS][Dab][Dab][dF]L[Dab][Dab]T; lactam 3-C),IC50,[2],198 µM
same,Activity,[3],Non-toxic
CCCCCCCC(=O)N[C@H](C(=O)N[C@@H](CC)C(=O)N[C@H]1CCNC(=O)[C@H]([C@@H](C)O)NC(=O)[C@H](CCN)NC(=O)[C@H](CCN)NC(=O)[C@H](CC(C)C)NC(=O)[C@@H](Cc2ccccc2)NC(=O)[C@H](CCN)NC1=O)[C@@H](C)O (Octanoyl-T[Abu][Dab][Dab][dF]L[Dab][Dab]T; lactam 3-C),IC50,[2],187 µM
same,Activity,[3],Non-toxic
CC[C@H]1OC(=O)[C@H](C)[C@@H](O[C@H]2C[C@@](C)(OC)[C@@H](O)[C@H](C)O2)[C@H](C)[C@@H](O[C@@H]2O[C@H](C)C[C@H](N(C)C)[C@H]2O)[C@](C)(OC)C[C@@H](C)C(=O)[C@H](C)[C@@H](O)[C@]1(C)O [CLARITHROMYCIN],MIC,[4],16 µg/mL
same,MIC,[5],32 µg/mL
same,MIC,[6],32 µg/mL
same,MIC,[7],48 µg/mL
same,MIC,[8],0.125 µg/mL
same,MIC,[9],0.5 µg/mL
same,MIC,[10],1.5 µg/mL
same,MIC,[11],6 µg/mL
same,MIC,[12],2 µg/mL
same,MIC,[13],0.094 µg/mL
same,MIC,[14],0.5 µg/mL
same,MIC,[15],1 µg/mL
same,MIC,[16],1.5 µg/mL
same,MIC,[17],8 µg/mL
same,MIC,[18],16 µg/mL
same,MIC,[19],12 µg/mL
same,MIC,[20],3 µg/mL
same,MIC,[21],0.5 µg/mL
same,MIC,[22],0.19 µg/mL
same,MIC,[23],0.094 µg/mL
same,MIC,[24],12 µg/mL
same,MIC,[25],0.5 µg/mL
same,MIC,[26],0.25 µg/mL
same,MIC,[27],0.047 µg/mL
same,MIC,[28],0.105 µg/mL
same,MIC,[29],12 µg/mL
same,MIC,[30],2 µg/mL
same,MIC,[31],1 µg/mL
same,MIC,[32],0.19 µg/mL
same,MIC,[33],≤ 0.141 µg/mL
same,MIC,[34],64 µg/mL
same,MIC,[35],32 µg/mL
same,MIC,[36],1.5 µg/mL
same,MIC,[37],0.25 µg/mL
same,MIC,[38],0.273 µg/mL
same,MIC,[39],0.032 µg/mL
same,MIC,[40],1 µg/mL
same,MIC,[41],24 µg/mL
same,MIC,[42],0.25 µg/mL
same,MIC,[43],0.25 µg/mL
same,MIC,[44],0.19 µg/mL
same,MIC,[45],0.38 µg/mL
same,MIC,[46],0.047 µg/mL
same,MIC,[47],0.125 µg/mL
same,MIC,[48],0.5 µg/mL
same,MIC,[49],0.25 µg/mL
same,MIC,[50],96 µg/mL
same,MIC,[51],24 µg/mL
same,MIC,[52],24 µg/mL
same,MIC,[53],32 µg/mL
